Results published in ChEMBL document CHEMBL5058577, “EUbOPEN Chemogenomics Library 2 (Multiplex)” (2022).

Tested on: HEK-293T
Experiment: Multiplex assay against HEK293T
Assay type: toxicity, cell-based
Conditions: human
Procedure, shortened: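 Live cells were stained at seeding with Hoechst33342, BioTracker Green Microtubule Cytoskeleton Dye, MitoTracker Red and Annexin V Alexa Fluor 680, then imaged on a CQ1 microscope at 37°C and 5% CO2 after compound addition. CellPathfinder machine-learning gating split cells into Hoechst high-intensity objects or normal cells. Normal cells were split into healthy, pyknosed or fragmented nuclei, and pyknosed cells into mitotic or apoptotic. Tubulin, mitochondrial-mass and membrane-permeability phenotypes are per cents of healthy-nucleus cells.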

[1] = 12 h, 1 µM, compound concentration 1 uM, replicate 1
[2] = 12 h, 1 µM, compound concentration 1 uM, replicate 2
[3] = 12 h, 10 µM, compound concentration 10 uM, replicate 1
[4] = 12 h, 10 µM, compound concentration 10 uM, replicate 2
[5] = 24 h, 1 µM, compound concentration 1 uM, replicate 1
[6] = 24 h, 1 µM, compound concentration 1 uM, replicate 2
[7] = 24 h, 10 µM, compound concentration 10 uM, replicate 1
[8] = 24 h, 10 µM, compound concentration 10 uM, replicate 2
[9] = 48 h, 1 µM, compound concentration 1 uM, replicate 1
[10] = 48 h, 1 µM, compound concentration 1 uM, replicate 2
[11] = 48 h, 10 µM, compound concentration 10 uM, replicate 1
[12] = 48 h, 10 µM, compound concentration 10 uM, replicate 2

Structure (SMILES): CCc1cc2cc(NS(=O)(=O)c3ccc(C#N)cc3)ccc2n(CC)c1=O
- Population Apoptotic (%) [1]: 43%
- Population Fragmented Nuclei (%) [1]: 8%
- Population Healthy Nuclei (%) [1]: 78%
- Population Hoechst High Intensity Objects (%) [1]: 9%
- Population Membrane Permeable-Phenotype (%) [1]: 0%
- Population Mitochondria Different-Phenotype (%) [1]: 37%
- Population Mitotic Cells (%) [1]: 56%
- Population Normal (%) [1]: 90%
- Population Pyknosed Nuclei (%) [1]: 12%
- Population Tubulin-Different-Phenotype (%) [1]: 28%
- Total Cell Count [1]: 411
- Population Apoptotic (%) [2]: 40%
- Population Fragmented Nuclei (%) [2]: 7%
- Population Hoechst High Intensity Objects (%) [2]: 7%
- Population Mitochondria Different-Phenotype (%) [2]: 64%
- Population Mitotic Cells (%) [2]: 59%
- Population Normal (%) [2]: 92%
- Population Pyknosed Nuclei (%) [2]: 14%
- Population Tubulin-Different-Phenotype (%) [2]: 29%
- Total Cell Count [2]: 338
- Population Apoptotic (%) [3]: 38%
- Population Fragmented Nuclei (%) [3]: 7%
- Population Healthy Nuclei (%) [3]: 80%
- Population Hoechst High Intensity Objects (%) [3]: 7%
- Population Membrane Permeable-Phenotype (%) [3]: 0%
- Population Mitochondria Different-Phenotype (%) [3]: 47%
- Population Mitotic Cells (%) [3]: 61%
- Population Normal (%) [3]: 92%
- Population Pyknosed Nuclei (%) [3]: 12%
- Population Tubulin-Different-Phenotype (%) [3]: 48%
- Total Cell Count [3]: 404
- Population Apoptotic (%) [4]: 65%
- Population Fragmented Nuclei (%) [4]: 6%
- Population Healthy Nuclei (%) [4]: 69%
- Population Hoechst High Intensity Objects (%) [4]: 16%
- Population Mitochondria Different-Phenotype (%) [4]: 71%
- Population Mitotic Cells (%) [4]: 34%
- Population Normal (%) [4]: 83%
- Population Pyknosed Nuclei (%) [4]: 23%
- Population Tubulin-Different-Phenotype (%) [4]: 41%
- Total Cell Count [4]: 291
- Population Apoptotic (%) [5]: 29%
- Population Fragmented Nuclei (%) [5]: 8%
- Population Healthy Nuclei (%) [5]: 80%
- Population Hoechst High Intensity Objects (%) [5]: 5%
- Population Membrane Permeable-Phenotype (%) [5]: 1%
- Population Mitochondria Different-Phenotype (%) [5]: 19%
- Population Mitotic Cells (%) [5]: 70%
- Population Normal (%) [5]: 94%
- Population Pyknosed Nuclei (%) [5]: 11%
- Population Tubulin-Different-Phenotype (%) [5]: 18%
- Total Cell Count [5]: 510
- Population Apoptotic (%) [6]: 43%
- Population Fragmented Nuclei (%) [6]: 7%
- Population Healthy Nuclei (%) [6]: 84%
- Population Membrane Permeable-Phenotype (%) [6]: 0%
- Population Mitochondria Different-Phenotype (%) [6]: 44%
- Population Mitotic Cells (%) [6]: 56%
- Population Pyknosed Nuclei (%) [6]: 7%
- Population Tubulin-Different-Phenotype (%) [6]: 22%
- Total Cell Count [6]: 403
- Population Apoptotic (%) [7]: 33%
- Population Fragmented Nuclei (%) [7]: 9%
- Population Healthy Nuclei (%) [7]: 80%
- Population Hoechst High Intensity Objects (%) [7]: 6%
- Population Membrane Permeable-Phenotype (%) [7]: 0%
- Population Mitochondria Different-Phenotype (%) [7]: 36%
- Population Mitotic Cells (%) [7]: 66%
- Population Normal (%) [7]: 93%
- Population Pyknosed Nuclei (%) [7]: 10%
- Population Tubulin-Different-Phenotype (%) [7]: 32%
- Total Cell Count [7]: 478
- Population Apoptotic (%) [8]: 63%
- Population Fragmented Nuclei (%) [8]: 10%
- Population Healthy Nuclei (%) [8]: 73%
- Population Hoechst High Intensity Objects (%) [8]: 17%
- Population Membrane Permeable-Phenotype (%) [8]: 1%
- Population Mitochondria Different-Phenotype (%) [8]: 58%
- Population Mitotic Cells (%) [8]: 36%
- Population Normal (%) [8]: 82%
- Population Pyknosed Nuclei (%) [8]: 16%
- Population Tubulin-Different-Phenotype (%) [8]: 29%
- Total Cell Count [8]: 332
- Population Apoptotic (%) [9]: 30%
- Population Fragmented Nuclei (%) [9]: 11%
- Population Healthy Nuclei (%) [9]: 81%
- Population Hoechst High Intensity Objects (%) [9]: 2%
- Population Membrane Permeable-Phenotype (%) [9]: 1%
- Population Mitochondria Different-Phenotype (%) [9]: 11%
- Population Mitotic Cells (%) [9]: 69%
- Population Normal (%) [9]: 97%
- Population Pyknosed Nuclei (%) [9]: 6%
- Population Tubulin-Different-Phenotype (%) [9]: 13%
- Total Cell Count [9]: 878
- Population Apoptotic (%) [10]: 38%
- Population Fragmented Nuclei (%) [10]: 14%
- Population Healthy Nuclei (%) [10]: 79%
- Population Hoechst High Intensity Objects (%) [10]: 4%
- Population Mitochondria Different-Phenotype (%) [10]: 23%
- Population Mitotic Cells (%) [10]: 61%
- Population Normal (%) [10]: 95%
- Population Pyknosed Nuclei (%) [10]: 5%
- Population Tubulin-Different-Phenotype (%) [10]: 12%
- Total Cell Count [10]: 608
- Population Apoptotic (%) [11]: 26%
- Population Fragmented Nuclei (%) [11]: 14%
- Population Healthy Nuclei (%) [11]: 78%
- Population Hoechst High Intensity Objects (%) [11]: 4%
- Population Membrane Permeable-Phenotype (%) [11]: 1%
- Population Mitochondria Different-Phenotype (%) [11]: 23%
- Population Mitotic Cells (%) [11]: 73%
- Population Normal (%) [11]: 95%
- Population Pyknosed Nuclei (%) [11]: 6%
- Population Tubulin-Different-Phenotype (%) [11]: 20%
- Total Cell Count [11]: 734
- Population Apoptotic (%) [12]: 47%
- Population Fragmented Nuclei (%) [12]: 16%
- Population Healthy Nuclei (%) [12]: 73%
- Population Hoechst High Intensity Objects (%) [12]: 10%
- Population Mitochondria Different-Phenotype (%) [12]: 40%
- Population Mitotic Cells (%) [12]: 52%
- Population Normal (%) [12]: 89%
- Population Pyknosed Nuclei (%) [12]: 9%
- Population Tubulin-Different-Phenotype (%) [12]: 23%
- Total Cell Count [12]: 383
